S1P3 antag = S1P3 receptor antagonists, primary screen, cell-based; inhibition, % at 4.98 µM; 170,000 compounds, 0.27% hits; AID 485, 2006; CHO S1P3 NFAT-BLA reporter, FRET fluorescence, antagonist mode; Sphingosine 1-phosphate receptor 3 (Homo sapiens), Q99500;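 active = inhibition above the plate cutoff, the mean inhibition of test wells on that plate plus 3 SD, cut at about 28% in these data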;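 note: cells challenged with S1P at its EC80 of 0.8 µM; blue over green emission ratio from cleaved BLA substrate after 4 h stimulation; 0% = S1P-stimulated wells and 100% = unstimulated DMSO-only wells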
S1P4 ag = S1P4 receptor agonists, primary screen, cell-based; S1P4-expressing cell line, agonist reporter assay; activation, % at 4.98 µM; 220,000 compounds, 0.35% hits; in the data active = activation above about 11%;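 note: 0% = DMSO vehicle and 100% = reference agonist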
Lmaj promast = Leishmania major promastigote growth inhibition, primary screen. 200,000 compounds, 9% hits. Leishmania major promastigotes, resazurin fluorescence viability. inhibition, % at 10 µM. AID 1063, 2008; in the data active = inhibition above about 50%;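 note: promastigotes grown with compound for 44 hours at 28 °C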
Mdm2 ligase inh = MDM2-luciferase reporter signal enhancers, primary screen, MDM2 E3 ligase inhibitor project, cell-based, luminescence, 1536-well; 210,000 compounds, 0.11% hits; E3 ubiquitin-protein ligase Mdm2 (Homo sapiens), Q00987; signal enhancement, % at 5 µM; AID 1230, 2008; cell-based MDM2 ubiquitination luciferase reporter, 2 h; 0 = plate control, 100 = twice control, blank-subtracted;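 active = signal enhancement of 30% or more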;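 note: luminescence tracks abundance of the self-degrading MDM2-luciferase fusion protein; higher signal means inhibition of MDM2 E3 ligase activity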
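test system = mammalian cells stably expressing self-ubiquitinating, self-degrading MDM2 E3–luciferase fusion | quantity = 2000 cells/well | incubation = cell settling 4 h, compound treatment 2 h, both 37 °C | signal = luminescence with SteadyLite reagent, 15 min at room temperature | evaluation = % enhancement relative to plate controls after blank subtraction | benchmarks = plate controls and plate blanks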
S1P4 antagonist = S1P4 receptor antagonists, primary screen, cell-based; S1P4-expressing cells, antagonist mode, reporter read-out; inhibition, % at 4.98 µM; 220,000 compounds, 0.26% hits; in the data active = inhibition above about 29%;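 note: 0% = wells stimulated with agonist and 100% = vehicle wells without agonist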
S1P4 antag cf = S1P4 receptor antagonists, human, confirmation, cell-based; 520 compounds, 71% hits; shares compounds with S1P4 antagonist; AID 1524, 2009; S1P4-expressing cell line, antagonist mode, reporter read-out; inhibition, % at 4.98 µM; in the data active = inhibition above about 30%
S1P1 antagonist = S1P1 receptor antagonists, human, counter-screen for S1P4 antagonist project, cell-based. shares compounds with S1P4 antagonist. cell-based S1P1 antagonist counterscreen, inhibition. inhibition, % at 4.98 µM. 520 compounds, 37% hits. AID 1564, 2009; in the data active = inhibition above about 40%;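 note: receptor stimulated with S1P near its EC80; 0% = agonist stimulated wells and 100% = vehicle only wells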
Target sequence (P21453 whole entry, looked up): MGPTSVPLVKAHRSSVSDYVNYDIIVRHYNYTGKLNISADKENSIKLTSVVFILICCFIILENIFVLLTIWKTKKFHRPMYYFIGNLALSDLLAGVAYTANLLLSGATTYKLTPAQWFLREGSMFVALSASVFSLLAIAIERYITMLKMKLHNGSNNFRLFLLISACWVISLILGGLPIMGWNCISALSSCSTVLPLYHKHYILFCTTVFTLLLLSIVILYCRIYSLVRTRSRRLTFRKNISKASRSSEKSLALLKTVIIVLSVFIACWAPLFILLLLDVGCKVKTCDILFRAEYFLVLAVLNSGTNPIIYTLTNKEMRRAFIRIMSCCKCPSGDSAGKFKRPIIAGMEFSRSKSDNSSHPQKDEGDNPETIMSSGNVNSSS
* hit, by the source's call; x = not tested or not shown. Many of the other results were omitted from the sample, so hits are more common in it than they were.

SMILES	S1P3 antag	S1P4 ag	Lmaj promast	Mdm2 ligase inh	S1P4 antagonist	S1P4 antag cf	S1P1 antagonist
O=[N+]([O-])c1ccc2nc(-c3ccc(OC(F)F)cc3)cn2c1	1.1	3.2	-4.5	-24.7	-21.1	x	x
CCCCC1C(=O)N(c2ccccc2)N(c2ccccc2)C1=O	-0.6	1.8	-9.0	x	-14.9	x	x
COc1ccc(CC2(CO)CCN(Cc3cccc(OC)c3OC)CC2)cc1	-1.3	-1.0	5.4	-1.1	13.9	x	x
Cc1cc(N2CCOCC2)ccc1/C=C\[N+](=O)[O-]	-15.4	-2.2	69.6*	-5.0	38.9*	82.1*	-24.3
N/C(=N/OC(=O)c1ccccc1Cl)c1ncc([N+](=O)[O-])s1	9.7	1.1	x	-6.4	33.7*	27.7	38.3
CCN(CC)c1ccc2c(Cl)c(Br)c(=O)oc2c1	27.8	0.7	69.0*	-15.7	53.1*	104.2*	74.2*
O=C(Cn1ncc(Cl)c(Cl)c1=O)N1CCN(Cc2ccccc2)CC1	-13.7	-2.5	39.7	21.9	71.1*	118.0*	60.6*
CC(=O)c1cccc(NC(=O)c2onc(C)c2Cl)c1	x	-0.2	3.1	-8.5	-11.2	x	x
O=C(Cn1ncc(Cl)c(Cl)c1=O)N1CCOCC1	-5.0	-4.1	14.3	-15.2	44.1*	59.5*	26.6
O=C(CCSc1ccccc1)NC1CCCCCC1	0.5	-0.3	0.2	-14.9	43.3*	3.1	26.4
COc1cc(/C=N/N(C)S(=O)(=O)c2ccc(C)cc2)cc([N+](=O)[O-])c1O	0.6	0.0	x	x	-8.8	x	x
COc1ccc(Cn2c(C)ccc2C)cc1	x	-0.5	-8.3	-3.2	3.0	x	x
COc1cc(-c2nc(C)c(C(C)=O)n2O)ccc1OCC(=O)Nc1ccc(Cl)cc1	8.0	0.0	-8.7	-8.7	-3.9	x	x
CN(C)/N=C/C=C1\CCC/C(=C\c2ccc(F)c(F)c2)C1=O	-3.0	0.5	97.0*	15.0	29.2*	33.5*	41.9*
CCN(CC(=O)Nc1ccc2c(c1)OCCO2)CC(=O)Nc1ccc2c(c1)OCO2	-15.0	0.6	8.5	0.3	1.1	x	x
Cc1ccccc1N=C1NC(=O)/C(=C/c2cccn2C)S1	13.9	-1.3	x	-1.2	9.9	x	x
CCOC(=O)/C(=C\c1ccc(OC(F)F)cc1)C1=Nn2c(nnc2-c2ccc(Cl)cc2)SC1	0.9	-0.3	100.4*	6.9	30.6*	119.0*	86.5*
COc1ccc(N=C2C(=Nc3ccc(OC)cc3)N(c3ccc(OC)cc3)C(=S)N2C)cc1	x	-2.5	28.0	-11.1	34.6*	38.4*	29.7
Cn1c(=O)[nH]c(=O)c2c1nc([N+](=O)[O-])n2Cc1ccccc1	-2.6	-0.8	x	-4.6	51.3*	67.5*	56.1*
CC(C)Cn1c([N+](=O)[O-])nc2c1c(=O)[nH]c(=O)n2C	15.1	-0.9	x	-1.3	29.1*	23.7	16.2
O=C(Cn1ncc(Cl)c(Cl)c1=O)N1CCc2ccccc21	-15.6	-5.1	87.0*	-38.7	78.9*	118.1*	94.3*
C=CCNC(=S)NNC(=O)c1cc(C)nc2ccccc12	3.9	0.6	-3.0	-13.0	-3.8	x	x
O=C(Cn1nc(Cc2ccncc2)c2ccccc2c1=O)N1CCN(C(=O)c2ccco2)CC1	-9.6	-1.8	-10.4	-18.9	-4.1	x	x
O=C1NC(=S)N/C1=C/c1cccnc1	6.6	-0.3	x	-9.7	-11.2	x	x
Nc1cc2c(cc1[N+](=O)[O-])OCCOCCOCCO2	-12.6	0.6	-4.4	-1.9	-12.5	x	x
COc1ccc(C(=O)C(CN2CCOCC2)c2ccccc2)cc1 (configuration not stated)	x	-2.6	100.6*	5.8	45.0*	30.6*	19.4
O=C(Nc1nnc(-c2ccc3c(c2)CCCC3)o1)c1ccccc1	x	2.2	96.3*	-9.1	30.9*	102.1*	95.7*
